Results of several laboratories.
OfChi-h: Chitinase (OfChi-h, Ostrinia furnacalis, UniProt Q4AE59)
WDR5: WD repeat-containing protein 5 (WDR5, Homo sapiens, UniProt P61964)

The IC50 of `CCCCc1ccc(CNc2nc(N(C)C)nc(N(C)C)c2/N=N/c2ccc(Cl)cc2)cc1` is reported as 0.07 µM (OfChi-h; enzyme activity; inhibitor; fluorescence).
`O=C(NO)c1cncc(OS(=O)(=O)Oc2ccc(-n3ccnc3)cc2)c1` gave a Ki of 1.68 µM (Histone deacetylase 7 (HDAC7, Homo sapiens, UniProt Q8WUI4); enzyme activity; inhibitor; fluorescence).
For `CC(=O)N[C@H]1Cc2ccc(cc2)OC/C=C/C[C@@H](C(=O)N[C@@H](CCCNC(=N)N)C(=O)c2nc3ccccc3s2)NC(=O)[C@H](CC(C)C)NC1=O`, the IC50 was 0.00026 µM (Serine protease hepsin (HPN, Homo sapiens, UniProt P05981); enzyme activity; inhibitor; fluorescence; with preincubation).
The Kd of `C=CS(=O)(=O)c1ccc(Nc2nc(OCC3CCCCC3)c3nc[nH]c3n2)cc1` is reported as 36.1 µM (Gasdermin-D (GSDMD, Homo sapiens, UniProt P57764); binding; MST).
`Cn1c(=O)c2c(ncn2C)n(C)c1=O` has an IC50 of > 5000 µM (Solute carrier family 22 member 12 (SLC22A12, Homo sapiens, UniProt Q96S37); transporter uptake; inhibitor; radiometric; oocytes).
`C[C@@H]1CN(c2ccc(-c3cc(C(=O)NCCOCCOCCOCCOCCOCCOCCNC(=O)/C=C/c4[nH]cc(C(=O)N[C@@H](CC(N)=O)c5ccc(F)c(Cl)c5)c4-c4ccc(Cl)cc4F)ccc3F)cc2NC(=O)c2ccc(F)cc2C(F)(F)F)C[C@H](C)N1C` has a Kd of 0.0808 µM (WDR5; binding; SPR).
The IC50 of `CN(C)c1nc(NCc2cccc(F)c2)c(/N=N/c2ccc(Cl)cc2)c(N(C)C)n1` is reported as 0.26 µM (OfChi-h; enzyme activity; inhibitor; fluorescence).
`C[C@@H]1CN(c2ccc(-c3cc(C(=O)NCCOCCOCCOCCOCCNC(=O)/C=C/c4[nH]cc(C(=O)N[C@@H](CC(N)=O)c5ccc(F)c(Cl)c5)c4-c4ccc(Cl)cc4F)ccc3F)cc2NC(=O)c2c[nH]c(=O)cc2C(F)(F)F)C[C@H](C)N1C` has a Kd of 0.0176 µM (WDR5; binding; SPR).
For `CN(C)c1nc(NCc2cccc(C(F)(F)F)c2)c(/N=N/c2ccc(Cl)cc2)c(N(C)C)n1`, the IC50 was 0.3 µM (OfChi-h; enzyme activity; inhibitor; fluorescence).
The Kd of `CCNC(=O)N1CCN(c2nc(NC3CCN(C(=O)[C@@H](CCc4ccc(OC)cc4)NC(=O)[C@@H]4CCCCN4C(=O)C(=O)C(C)(C)CC)CC3)nc(N(Cc3cnn(C)c3)C3CC3)n2)CC1` is reported as > 10 µM (Bromodomain-containing protein 9 (BRD9, Homo sapiens, UniProt Q9H8M2); binding; SPR).
